The sample as a whole holds a higher share of hits than the screen did.
T cruzi HTS = inhibitors of intracellular Trypanosoma cruzi, primary screen, cell-based, plate reader, single point, set 2; intracellular Trypanosoma cruzi in host cells; activity score (inhibition), % at 5.01 µM; 4.9% of 22,000 active; in the data active = activity score above about 55%;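 note: parasites and compound incubated about four days before reading; 0% = median of neutral control wells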
YB-1 expression = inhibitors of YB-1 gene expression, primary screen, cell-based, fluorescence; U2OS, qRT-PCR YB-1 vs CDIP delta delta Cp, 16 h; hits give high values; zero = DMSO, each unit about twofold; delta delta Cp (YB-1 minus CDIP) (no concentration beside the values); 0.37% of 30,000 active; AID 434959, 2010;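 active = delta delta Cp rounded down to an integer at or above 3, about 3 SD of DMSO wells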;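 note: higher means less YB-1 transcript or more CDIP transcript relative to DMSO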
INS-1E ATP HTS = protection of INS-1E cells from cytokine death, primary screen, ATP luminescence, single point | INS-1E cytokine-induced death, 48 h; normalised: neutral wells 0, positive control 100 | AID 488910, 2010 | 0.1% of 20,000 active | protection from cytokine-induced ATP loss, % at 10 µM;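 active = mean replicate protection from cytokine-induced ATP loss at least 50% and at least 75% of replicates each reaching 50%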
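Assay system – rat INS-1E insulinoma cell line · Quantity – 8000 cells per well · Buffer or medium – RPMI without phenol red, 5% FBS · Schedule – 48 h co-treatment, 10 min post-lysis read · Technique – luminescent ATP assay (CellTiter-Glo)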
* = called active by the depositor; ? = inconclusive; nt = no result given.

SMILES	T cruzi HTS	YB-1 expression	INS-1E ATP HTS
COC(=O)CCCCCCC(=O)N/N=C\c1cccnc1Br	-4	-0.18	8
C[C@@H]1CN([C@@H](C)CO)C(=O)c2cccc(NS(=O)(=O)c3ccc(Cl)cc3)c2O[C@@H]1CN(C)C(=O)Nc1ccc(C(F)(F)F)cc1	83*	-0.1	-91
C1=Cc2nonc2C2C=C(c3ccccc3)N=C12 (stereo not drawn)	nt	0.54	nt
C[C@@H]1CN([C@H](C)CO)C(=O)Cc2cc(NC(=O)Nc3ccc(C(F)(F)F)cc3)ccc2O[C@@H]1CN(C)Cc1ccccc1	69*	0.19	-32
COc1ccc(S(=O)(=O)N(C)C[C@@H]2Oc3ncc(C#Cc4cccc(F)c4)cc3C(=O)N([C@H](C)CO)C[C@@H]2C)cc1	52	-0.079	nt
C[C@@H]1CCCCO[C@@H](CN(C)Cc2ccc3c(c2)OCO3)[C@@H](C)CN([C@H](C)CO)C(=O)c2cc(NC(=O)Nc3ccc4c(c3)OCO4)ccc2O1	71*	-0.47	-18
C[C@@H]1CCCCO[C@@H](CN(C)Cc2ccc3c(c2)OCO3)[C@@H](C)CN([C@H](C)CO)C(=O)c2cc(NC(=O)Nc3ccccc3)ccc2O1	54	-0.3	-32
COc1ccccc1CN1C(=O)c2ccccc2[C@@]2(Cc3ccccc3N(C(C)C)C2=O)[C@@H]1c1ccc(CO)cc1	nt	-0.42	nt
COc1ccc(/C=N/NC(=O)c2ccccn2)cc1	-14	-0.36	-11
COc1ccc(CN(C)C[C@@H]2Oc3ccc(NC(=O)Nc4cccc5ccccc45)cc3CC(=O)N([C@H](C)CO)C[C@@H]2C)cc1	19	0.37	-4
C[C@H](CO)N1C[C@H](C)[C@@H](CN(C)Cc2ccc(Cl)c(Cl)c2)Oc2c(NC(=O)Nc3ccc(F)cc3)cccc2C1=O	18	0.26	-23
C[C@@H]1CN([C@H](C)CO)C(=O)Cc2cc(NS(=O)(=O)c3ccc(F)cc3)ccc2O[C@@H]1CN(C)Cc1ccc(C(F)(F)F)cc1	60*	0.34	-48
Cc1cc(Br)cc2c1N(C)C(=O)/C2=C1\SC(=Nc2ccc(F)cc2)NC1=O	nt	1.7	nt
C[C@H]1CN([C@@H](C)CO)C(=O)c2cccc(NC(=O)Nc3ccc(F)cc3)c2O[C@H]1CN(C)Cc1ccc(Cl)c(Cl)c1	-33	0.19	-12
C[C@H]1CN([C@@H](C)CO)C(=O)Cc2cc(NC(=O)Nc3cccc4ccccc34)ccc2O[C@@H]1CN(C)Cc1ccc(C(=O)Nc2ccccc2N)cc1	38	-0.34	-14
O=C(NO)c1cccc(C(=O)N/N=C/c2cc3ccccc3n2S(=O)(=O)c2ccccc2)c1	-23	0.086	-4
Cc1ccc(S(=O)(=O)N(C)C[C@H]2Oc3ccc(NS(=O)(=O)c4ccccc4)cc3C(=O)N([C@@H](C)CO)C[C@@H]2C)cc1	6	-0.092	-5
C[C@@H]1CN([C@@H](C)CO)C(=O)c2cc(NC(=O)Nc3cccc4ccccc34)ccc2O[C@@H]1CN(C)Cc1ccc(C(=O)Nc2ccccc2N)cc1	25	-0.46	-3
C/C=C1\[C@H](O[C@@H]2O[C@H](CO)[C@@H](O)[C@H](O)[C@H]2O)OC=C(C(=O)O)[C@H]1CC(=O)OCCc1ccc(O)cc1	nt	0.64	nt
O=C(N/N=C/c1ccccc1O)c1ccccc1O	32	0.29	-135
C[C@@H]1CCCCO[C@@H](CN(C)CC2CCCCC2)[C@@H](C)CN([C@H](C)CO)C(=O)c2cc(NS(=O)(=O)c3ccc(Cl)cc3)ccc2O1	62*	0.1	-22
CC(C)(C)OC(=O)NC/C=N/NC(=O)CCCCC(=O)NO	-12	-0.1	-1
C[C@H]1CN([C@@H](C)CO)C(=O)c2cc(NC(=O)Nc3ccc(C(F)(F)F)cc3)ccc2O[C@@H]1CN(C)S(=O)(=O)c1ccc(F)cc1	6	0.47	-7
C[C@@H]1CN([C@@H](C)CO)C(=O)c2cccc(NC(=O)c3nc4ccccc4s3)c2O[C@@H]1CN(C)Cc1ccccc1	36	0.45	-49
C[C@@H]1CN([C@H](C)CO)C(=O)c2cccc(NC(=O)C3CCOCC3)c2O[C@@H]1CN(C)C(=O)NC1CCCCC1	-25	11*	4
C[C@@H]1CN([C@@H](C)CO)C(=O)c2cccc(NC(=O)c3nc4ccccc4s3)c2O[C@@H]1CN(C)Cc1ccc(C(=O)Nc2ccccc2N)cc1	?	-0.57	30
O=C(CSc1n[nH]c(=O)n1-c1cccc(C(F)(F)F)c1)N1CCC(C(F)(F)F)CC1	nt	-0.043	nt

Source: PubChem BioAssay
